For orientation: GI50 means the concentration at which growth is held to half of that of the control. One may read the EC50 as the concentration at which the effect is half-maximal. By IC50 is commonly meant the concentration that inhibits the measured activity by half. Lower therefore signals greater potency in that assay. The DC50 is the concentration at which degradation of the target reaches its halfway point. One may read the clearance as a measure of how efficiently the substance is removed, as volume per time. Low values mean a low capacity for elimination, high ones a high capacity for elimination. The term bioavailability denotes the share of a dose that reaches the circulation, judged against a reference dose that is usually intravenous. The term Papp A→B denotes how fast a substance crosses the layer from the apical side.

Calls of active or inactive are those of the source. The rule behind the calls is not given here. A value given as a limit tells only on which side of the number the result lay.

Here are results for one compound from ChEMBL document CHEMBL4831478, “Bispecific Estrogen Receptor α Degraders Incorporating Novel Binders Identified Using DNA-Encoded Chemical Library Screening” (J Med Chem, 2021).

Series [1] relates to MCF7. The series can be described thus: Antitumor activity against human MCF7 cells xenografted in CD1 mouse assessed as tumor growth inhibition at 10 mg/kg, sc administered once daily for 28 days by caliper method. In kind it is functional. The conditions noted are these: 672 h, time 28 day, read-out: TGI. The procedure, abridged:
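Mice implanted with 17β-estradiol pellets (0.18 mg) 2 days before sc right-flank inoculation of 10×10^6 MCF-7 cells in PBS/Matrigel (50:50). Randomized at mean tumor 165 mm³, 8 per group. Dosed 10 mg/kg sc qd; fulvestrant reference 3 mg/mouse sc weekly. Caliper measurements twice weekly, V = 0.5a×b². TGI from medians. Body weight recorded before each dosing.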
(A xenograft is tissue or cells of one species grown in another, often human tumour cells in immunodeficient mice.)

The subject of series [2] is MCF7. The series can be described thus: Antiproliferative activity against human MCF7 cells assessed as growth inhibition incubated for 7 days by CellTiter-Glo assay. In kind it is functional. The settings on record: MCF7, 168 h, time 7 day. In short, it runs like this:
(§1)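 Breast lines from ATCC, maintained in ATCC-specified media, treated with increasing compound doses in full-serum (complete) media for 7 days. Relative cell number measured by CellTiter-Glo ATP read-out.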
In general terms: In ATP-based viability assays light output follows the ATP content of the culture.

The target of series [3] is T1, Estrogen receptor (Homo sapiens) (UniProt P03372).
T1 sequence (whole entry): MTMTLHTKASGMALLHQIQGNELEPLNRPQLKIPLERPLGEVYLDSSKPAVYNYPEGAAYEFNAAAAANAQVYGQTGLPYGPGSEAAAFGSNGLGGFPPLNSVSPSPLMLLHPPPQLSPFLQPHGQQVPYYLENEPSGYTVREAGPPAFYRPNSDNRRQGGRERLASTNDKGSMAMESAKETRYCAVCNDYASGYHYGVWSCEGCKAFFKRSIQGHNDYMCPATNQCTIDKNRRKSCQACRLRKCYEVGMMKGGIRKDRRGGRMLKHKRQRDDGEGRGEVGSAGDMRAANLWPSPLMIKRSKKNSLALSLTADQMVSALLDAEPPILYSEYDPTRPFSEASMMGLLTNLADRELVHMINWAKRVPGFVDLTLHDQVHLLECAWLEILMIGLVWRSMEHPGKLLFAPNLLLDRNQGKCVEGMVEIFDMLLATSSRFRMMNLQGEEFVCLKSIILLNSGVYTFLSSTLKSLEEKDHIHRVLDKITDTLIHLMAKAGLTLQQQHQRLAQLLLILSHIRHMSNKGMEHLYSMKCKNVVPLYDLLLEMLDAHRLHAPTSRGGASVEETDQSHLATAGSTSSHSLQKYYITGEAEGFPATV
The series can be described thus: (§2) Antagonist activity at ERalpha in human MCF7 cells assessed as reduction in PGR gene expression incubated for 24 hrs by qPCR analysis. In kind it is cell-based. The conditions noted are these: filed as antagonist. The procedure, abridged: (§3)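 MCF7 cells in complete media, incubated 72 h, then dosed in a 6-point series (0.5% DMSO final) for 24 h at 37 °C. RNA extracted, cDNA made, TaqMan qPCR for progesterone receptor normalized to TBP. Comparative CT (ΔΔCT) used for dose-response curves.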
On the technique in general: In qPCR the cycle at which signal appears reflects the starting amount.

Series [4] concerns the target T2, Estrogen receptor (Homo sapiens, UniProt P03372).
T2 sequence (P03372 whole entry): T1 sequence (whole entry)
The series is described as §2. In kind it is cell-based. The procedure, abridged: as §3

Series [5] addresses Estrogen receptor (Homo sapiens, UniProt P03372, Y537S). The series can be described thus: Binding affinity to ERalpha Y537S mutant (unknown origin) expressed in Escherichia coli preincubated for 15 mins followed by ligand addition and measured after 1 hr by fluorescent polarization assay. The procedure, abridged: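 ERα LBD (aa 307–554), WT or D538G, S463P, Y537S, with N-terminal Avi-Tev-His tag, expressed in E. coli T7 Express (20 °C, 12 h, IPTG). Purified by Ni-NTA then size exclusion. Compound preincubated with protein 15 min, fluorescent ligand added, 1 h at room temperature. FP read ex 485/em 535 nm; duplicate runs averaged.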

Series [6] addresses T2, Estrogen receptor. The experiment in a line: Induction of ERalpha degradation in human MCF7 cells assessed as decrease in ERalpha protein expression incubated for 24 hrs by Western blot analysis. In kind it is cell-based.
A short description of series [7]: Clearance in CD1 mouse at 0.3 mg/kg, iv administered as cassette dosing […]. The conditions noted are these: in vivo. In kind it is ADME, organism-based.
The subject of series [8] is Mus musculus. The series can be described thus: Induction of ERalpha degradation in CD1 mouse xenografted with human MCF7 cells assessed as reduction in ERalpha level at 10 mg/kg, sc measured after 3 days by Western blotting analysis. Type of series: functional, organism-based. The conditions noted are these: time 3.0 day.
Series [9] in a line: Bioavailability in CD1 mouse at 10 mg/kg, sc administered as single dose […]. In kind it is ADME, organism-based. The conditions noted are these: in vivo.
For series [10], the target named is T2, Estrogen receptor. The series can be described thus: Induction of ERalpha degradation in human MCF7 cells assessed as decrease in ERalpha protein expression incubated for 48 hrs by Western blot analysis. In kind it is cell-based.
The nature of series [11]: Apparent permeability of compound across apical to basolateral side in MDCK cells. Type of series: ADME, cell-based, Canis lupus familiaris. The conditions noted are these: dog.
The target of series [12] is T2, Estrogen receptor. The series can be described thus: Induction of ERalpha degradation in human MCF7 cells assessed as decrease in ERalpha protein expression incubated for 48 hrs in presence of VHL298 by Western blotting analysis. In kind it is cell-based. The procedure, abridged:
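MCF7 in-cell western for ERα normalized to tubulin after dose titration co-treated with VHL298 at 5 μM, 48 h total treatment before collection.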

Series [13] is described as follows: Plasma protein binding in human. Type of series: ADME, cell-free. The settings on record: read-out: PPB.
Series [14] in a line: Cytotoxicity against human MCF-10A cells assessed as growth inhibition incubated for 7 days by CellTiter-Glo assay. The conditions noted are these: time 7 day. In kind it is cell-based. In short, it runs like this:
as §1

Series [15] relates to MCF7. The series can be described thus: Antiproliferative activity against human MCF7 cells assessed as reduction in cell viability preincubated with estradiol for 30 mins followed by compound addition and measured after 7 days by CellTiter-Glo assay. In kind it is functional, cell-based. In short, it runs like this:
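MCF7 cells seeded in hormone-deprived media for 72 h. All wells except minimum-signal controls received 0.1 nM estradiol for 30 min, then compound in a 10-point dose series. Incubated 7 days at 37 °C, 5% CO2; ATP content read by CellTiter-Glo 2.0. Duplicate runs averaged.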

Series [16] relates to MDA-MB-231. The experiment in a line: Antiproliferative activity against human MDA-MB-231 cells assessed as growth inhibition incubated for 7 days by CellTiter-Glo assay. Type of series: functional. The conditions noted are these: MDA-MB-231, 168 h, time 7 day. In short, it runs like this: as §1
A short description of series [17]: Microsomal stability in human liver microsomes assessed as intrinsic clearance measured upto 60 mins. Type of series: ADME, Microsome. The settings on record: read-out: CLH. The procedure, abridged:
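Compounds at 2 μM final incubated with pooled human or male mouse liver microsomes. Percent remaining measured at 0, 15, 30, 45 and 60 min and used to calculate in vitro half-life.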

Sequence of Estrogen receptor (Homo sapiens, UniProt P03372, Y537S) (P03372 whole entry Y537S, the tested form may be a part): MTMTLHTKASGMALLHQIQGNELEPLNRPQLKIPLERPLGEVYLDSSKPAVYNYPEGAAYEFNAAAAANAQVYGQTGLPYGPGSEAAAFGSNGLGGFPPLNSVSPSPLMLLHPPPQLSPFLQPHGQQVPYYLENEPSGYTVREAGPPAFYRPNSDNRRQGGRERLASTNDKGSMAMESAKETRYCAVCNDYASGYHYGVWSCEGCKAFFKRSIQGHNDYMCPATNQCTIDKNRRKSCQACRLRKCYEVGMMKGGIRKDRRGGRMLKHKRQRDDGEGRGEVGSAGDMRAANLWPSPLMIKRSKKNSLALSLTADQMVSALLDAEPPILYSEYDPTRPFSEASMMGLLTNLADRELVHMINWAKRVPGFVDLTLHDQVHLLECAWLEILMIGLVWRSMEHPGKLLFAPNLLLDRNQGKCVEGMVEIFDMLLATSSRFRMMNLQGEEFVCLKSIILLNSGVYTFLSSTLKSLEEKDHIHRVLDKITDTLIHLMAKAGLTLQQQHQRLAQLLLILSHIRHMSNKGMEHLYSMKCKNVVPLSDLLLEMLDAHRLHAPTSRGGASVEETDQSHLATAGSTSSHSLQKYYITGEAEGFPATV

With `Cc1ncsc1-c1ccc([C@@H](C)NC(=O)[C@@H]2C[C@@H](O)CN2C(=O)[C@H](NC(=O)COCCOCc2cn(CCOc3ccc(N(Cc4cccc(O)c4Cl)CC4(c5ccccc5F)CCCC4)cc3)nn2)C(C)(C)C)cc1`, the inhibition in vivo at 10 mg/kg in series [1] amounted to 30.8%. Also, the concentration for 50% growth inhibition (GI50) in series [2] was 13.8 nM; in series [16], > 10000 nM. In addition, the Activity entry in series [3] was “Dose-Dependent Effect”. The half-maximal effective concentration (EC50) in [4] is 27 nM; in series [15] it was 14 nM. The compound also registered a 50% inhibitory concentration (IC50) in series [5] of 419 nM. In addition, the results for the DC50 in series [6], in series [10] and in series [12] were 4.5 nM, 6 nM and 14 nM, respectively. Further, the clearance in series [7] came to 23 mL/min/kg. Besides, the outcome in [8] was Active. Moreover, the bioavailability in series [9] was > 100%. Besides, in series [11], the Papp A→B is < 0.1 ×10⁻⁶ cm/s. For the same compound, in [13], the fraction unbound is < 0.004. In addition, the GI50 at 168 h in series [14] was > 10000 nM. The microsomal CLint in [17] turned out to be 59 µL/min/mg.
